Source: article PMC5700443 (Journal of Cachexia, Sarcopenia and Muscle, 2017)

Key:
[1] = test system: MuRF1 mRNA expression in C2C12 myotubes; assay: MuRF1 mRNA expression in dexamethasone-treated myotubes; type: cell-based, Murine; conditions: DEX 10 μmol/L, 24 h
Procedure, shortened: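 Differentiated C2C12 myotubes (2% horse serum) were pre-treated for 2 h with test compound (0.1–10 μmol/L, DMSO) or DMSO alone before dexamethasone. Total RNA was reverse-transcribed with random hexamers. Quantitative RT-PCR used a LightCycler with FRET detection. MuRF1 was normalised to hypoxanthine phosphoribosyltransferase mRNA (60°C annealing). Mean ± SEM; one-way ANOVA, Bonferroni.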

[2] = test system: C57BL/6 mice with MCT-induced cardiac cachexia; type: in vivo; conditions: MCT 600 mg/kg weekly, 6 weeks
[3] = test system: diaphragm muscle of MCT-treated C57BL/6 mice; assay: In vitro contractile function of diaphragm muscle bundles from treated mice; type: in vivo; conditions: MCT 600 mg/kg weekly, 6 weeks, vs sham
Procedure, shortened: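 C57BL/6 mice (8 weeks) got MCT or saline s.c.; compound was given at 0.1% w/w in chow from 1 week before MCT. Diaphragm bundles at optimal length in buffer pH ~7.4 (95% O2–5% CO2, ~22°C) were equilibrated 15 min, then force–frequency tested (1–300 Hz) plus isotonic loads. Specific force N/cm2 (density 1.06), velocity Lo/s, power = velocity × force; n = 16/group.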

| Structure (SMILES) | increase in MuRF1 mRNA expression relative to untreated cells [1] | body weight loss ([2]; normal chow (sham gained 7.9 ± 0.8%)) | lower TA fibre CSA ([2]; vs sham) | reduction in TA muscle weight ([2]; vs sham) | effect on isometric forces [3] | reduction of peak power [3] | reduction of peak shortening velocity [3] |
| --- | --- | --- | --- | --- | --- | --- | --- |
| C[C@@H]1C[C@H]2[C@@H]3CCC4=CC(=O)C=C[C@]4(C)[C@@]3(F)[C@@H](O)C[C@]2(C)[C@@]1(O)C(=O)CO [Dexamethasone, dexamethasone] | approximately 2 fold | – | – | – | – | – | – |
| C[C@H]1C(=O)O[C@@H]2CCN3CC=C(COC(=O)[C@](C)(O)[C@]1(C)O)[C@H]23 [MCT, monocrotaline] | – | 0.7 ± 0.6% | ~ 20% | ~ 10% | no significant effects | ~ 20% | ~ 20% |
